From ChEMBL document CHEMBL1147762, “A new chemical tool for exploring the physiological function of the PDE2 isozyme” (Bioorg Med Chem Lett, 2006) come the findings set out here.

Data set [1] has as its target cGMP-dependent 3',5'-cyclic phosphodiesterase (Homo sapiens, UniProt O00408). The data set can be described thus: Inhibitory activity against PDE2 by scintillation proximity assay. The essentials: (§1)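 Phosphodiesterase inhibition run as a scintillation proximity assay, with enzyme at a concentration in the linear range. Final substrate was 1 µM, below one-third of the enzyme K_M, so that IC50 approximates Ki. Values are means of n experiments with standard deviation.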

The target of data set [2] is 3',5'-cyclic-AMP phosphodiesterase 4A (Homo sapiens, UniProt P27815). Kind of data set: Inhibitory activity against PDE4A by scintillation proximity assay. The essentials: as §1
Data set [3] concerns the target 3',5'-cyclic-AMP phosphodiesterase 4C (Homo sapiens, UniProt Q08493). Kind of data set: Inhibitory activity against PDE4C by scintillation proximity assay. The method in brief: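 Scintillation proximity assay for phosphodiesterase inhibition. Enzyme is used at a concentration within the linear range, and its KM was measured. Final substrate concentration is 1 µM, below one-third of KM, so IC50 approximates Ki. Results are means of n experiments with standard deviation.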

Data set [4] has as its target Dual 3',5'-cyclic-AMP and -GMP phosphodiesterase 11A (Homo sapiens, UniProt Q9HCR9). The data set can be described thus: Inhibitory activity against PDE11 by scintillation proximity assay. The method in brief: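 Phosphodiesterase inhibition run as a scintillation proximity assay, with enzyme at a concentration in the linear range. Values are means of n experiments with standard deviation.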
For orientation: Scintillation proximity formats need no separation of bound from free tracer.

Data set [5] deals with Adenosine receptor A1 (Homo sapiens) (UniProt P30542). Kind of data set: Percentage binding to adenosine A1 receptor at 10 uM.
Data set [6] has as its target Beta-1 adrenergic receptor (Homo sapiens) (UniProt P08588). The data set can be described thus: Percentage binding to adrenergic beta-1 receptor at 10 uM.
The target in data set [7] is Ribosomal protein S6 kinase (P70S6K) (Homo sapiens) (UniProt Q9UBS0+P23443). Kind of data set: Inhibition of p70S6K at 10 uM. It counts as protein-complex assay.
Data set [8] deals with D(3) dopamine receptor (Homo sapiens) (UniProt P35462). The data set can be described thus: Percentage binding to dopamine D3 at 10 uM.
In data set [9] the target is Glutamate receptor ionotropic kainate (Homo sapiens) (UniProt P39086+Q16478+Q16099+Q13002+Q13003). Kind of data set: Percentage binding to kainate receptor at 10 uM. It counts as protein-complex assay.
Data set [10] addresses Melanocortin receptor 4 (Homo sapiens) (UniProt P32245). The data set can be described thus: Percentage binding to MCR4 at 10 uM.
Data set [11] concerns the target Muscarinic acetylcholine receptor M3 (Homo sapiens) (UniProt P20309). The data set can be described thus: Percentage binding to muscarinic M3 at 10 uM.
Data set [12] addresses Muscarinic acetylcholine receptor M4 (Homo sapiens) (UniProt P08173). The data set can be described thus: Percentage binding to muscarinic M4 at 10 uM.
Data set [13] addresses 5-hydroxytryptamine receptor 4 (Homo sapiens) (UniProt Q13639). Kind of data set: Percentage binding to serotonin 5HT4 at 10 uM.
For data set [14], the target named is Vasopressin V1 receptor (Homo sapiens) (UniProt P37288+P47901). The data set can be described thus: Percentage binding to vasopressin V1 at 10 uM. Format: protein assay.
Data set [15] deals with Vasopressin V2 receptor (Homo sapiens) (UniProt P30518). Kind of data set: Percentage binding to vasopressin V2 at 10 uM.
Data set [16] has as its target Dual specificity mitogen-activated protein kinase kinase 1 (Homo sapiens) (UniProt Q02750). The data set can be described thus: Inhibition of MKK1 at 10 uM.
The target in data set [17] is Sodium-dependent noradrenaline transporter (Homo sapiens) (UniProt P23975). Kind of data set: Activity against norepinephrine uptake at 10 uM.
In data set [18] the target is MAP kinase-activated protein kinase 2 (Homo sapiens) (UniProt P49137). The data set can be described thus: Inhibition of MAPKAPK2 at 10 uM.
Data set [19] has as its target Voltage-gated L-type calcium channel (Homo sapiens, UniProt Q13936+Q13698+Q01668+O60840). The data set can be described thus: Percentage binding to Ca2+ channel L at 10 uM. Format: protein assay.
A further data set has as its system P-glycoprotein (human). The data set can be described thus: Basolateral cell permeability in MDCK with MDR transfectant overexpressing human p-glycoprotein. Format: ADME, cell-based. The note with it: MDCK-MDR1.
The nature of data set [20]: Tmax in rat. Format: ADME, organism-based. The note with it: Sprague-Dawley, in vivo.
Data set [21] concerns the target 3-phosphoinositide-dependent protein kinase 1 (Homo sapiens) (UniProt O15530). The data set can be described thus: Inhibition of PDK1 at 10 uM.

Dual specificity mitogen-activated protein kinase kinase 1 (Homo sapiens), sequence (Q02750 whole entry): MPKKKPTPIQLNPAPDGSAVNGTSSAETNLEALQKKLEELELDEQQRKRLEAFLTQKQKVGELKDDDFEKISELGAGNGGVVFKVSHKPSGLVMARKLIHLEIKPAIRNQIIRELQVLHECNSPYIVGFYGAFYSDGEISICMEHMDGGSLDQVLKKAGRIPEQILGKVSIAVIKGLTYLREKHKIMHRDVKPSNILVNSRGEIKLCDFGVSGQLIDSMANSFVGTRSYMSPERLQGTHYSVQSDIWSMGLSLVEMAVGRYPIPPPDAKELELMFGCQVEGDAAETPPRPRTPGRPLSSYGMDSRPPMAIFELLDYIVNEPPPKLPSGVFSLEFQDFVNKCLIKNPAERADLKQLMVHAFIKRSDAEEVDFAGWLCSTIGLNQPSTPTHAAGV
Vasopressin V1 receptor (Homo sapiens), sequence (P37288 whole entry, looked up): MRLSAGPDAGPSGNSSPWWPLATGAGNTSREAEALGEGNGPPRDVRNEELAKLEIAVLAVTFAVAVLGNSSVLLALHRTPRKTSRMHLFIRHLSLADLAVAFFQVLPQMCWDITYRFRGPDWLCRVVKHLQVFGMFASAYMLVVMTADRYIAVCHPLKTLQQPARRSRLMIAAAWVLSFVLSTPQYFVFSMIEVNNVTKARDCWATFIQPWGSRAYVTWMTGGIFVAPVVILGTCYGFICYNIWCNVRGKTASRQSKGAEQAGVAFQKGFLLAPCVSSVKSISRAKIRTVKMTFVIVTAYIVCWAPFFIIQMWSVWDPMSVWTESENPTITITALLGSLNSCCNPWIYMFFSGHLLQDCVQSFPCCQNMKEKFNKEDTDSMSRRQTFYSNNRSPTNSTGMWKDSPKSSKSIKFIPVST
Vasopressin V1 receptor (Homo sapiens), sequence (P47901 whole entry, looked up): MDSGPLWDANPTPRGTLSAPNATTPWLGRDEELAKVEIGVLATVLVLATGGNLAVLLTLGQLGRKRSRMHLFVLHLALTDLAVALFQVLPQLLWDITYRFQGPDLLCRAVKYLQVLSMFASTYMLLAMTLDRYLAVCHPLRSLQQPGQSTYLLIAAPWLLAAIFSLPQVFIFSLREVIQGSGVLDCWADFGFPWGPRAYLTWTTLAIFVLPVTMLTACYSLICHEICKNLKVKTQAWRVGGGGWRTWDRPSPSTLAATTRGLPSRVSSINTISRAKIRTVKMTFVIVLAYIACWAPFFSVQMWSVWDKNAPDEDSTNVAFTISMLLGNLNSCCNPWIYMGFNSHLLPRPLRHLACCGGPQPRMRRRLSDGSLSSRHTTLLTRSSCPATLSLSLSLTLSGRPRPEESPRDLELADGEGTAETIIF
3',5'-cyclic-AMP phosphodiesterase 4A, sequence (P27815 whole entry): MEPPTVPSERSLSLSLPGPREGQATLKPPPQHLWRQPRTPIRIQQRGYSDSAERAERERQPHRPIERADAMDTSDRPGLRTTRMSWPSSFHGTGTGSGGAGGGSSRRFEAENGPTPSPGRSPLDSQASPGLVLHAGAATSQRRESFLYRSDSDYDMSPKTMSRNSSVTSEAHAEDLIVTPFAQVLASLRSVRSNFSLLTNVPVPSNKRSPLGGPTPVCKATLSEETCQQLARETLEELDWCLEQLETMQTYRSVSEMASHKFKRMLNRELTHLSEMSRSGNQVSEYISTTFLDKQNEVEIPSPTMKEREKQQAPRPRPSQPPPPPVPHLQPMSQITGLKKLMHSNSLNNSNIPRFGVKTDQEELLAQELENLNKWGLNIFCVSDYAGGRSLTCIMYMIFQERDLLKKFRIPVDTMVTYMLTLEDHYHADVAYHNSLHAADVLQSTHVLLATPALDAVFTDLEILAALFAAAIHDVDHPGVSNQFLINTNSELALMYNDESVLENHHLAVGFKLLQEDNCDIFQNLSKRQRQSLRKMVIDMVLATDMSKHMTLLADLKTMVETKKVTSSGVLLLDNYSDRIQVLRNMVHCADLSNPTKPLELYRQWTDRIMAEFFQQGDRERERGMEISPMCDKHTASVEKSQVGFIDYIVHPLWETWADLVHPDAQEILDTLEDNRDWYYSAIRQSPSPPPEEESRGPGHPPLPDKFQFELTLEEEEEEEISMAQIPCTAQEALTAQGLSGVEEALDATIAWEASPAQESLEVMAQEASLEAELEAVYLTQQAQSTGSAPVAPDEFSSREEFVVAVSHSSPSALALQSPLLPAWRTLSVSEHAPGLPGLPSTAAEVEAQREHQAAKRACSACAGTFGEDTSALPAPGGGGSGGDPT
Melanocortin receptor 4 (Homo sapiens), sequence (P32245 whole entry): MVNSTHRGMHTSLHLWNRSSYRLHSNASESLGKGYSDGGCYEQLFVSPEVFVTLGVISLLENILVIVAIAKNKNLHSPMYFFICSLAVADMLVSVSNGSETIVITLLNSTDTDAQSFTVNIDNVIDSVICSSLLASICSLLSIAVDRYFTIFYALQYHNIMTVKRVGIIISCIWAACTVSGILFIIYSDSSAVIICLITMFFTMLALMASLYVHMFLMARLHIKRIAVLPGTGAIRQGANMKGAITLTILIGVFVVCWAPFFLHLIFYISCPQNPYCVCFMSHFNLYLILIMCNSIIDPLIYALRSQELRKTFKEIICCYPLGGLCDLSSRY
3-phosphoinositide-dependent protein kinase 1 (Homo sapiens), sequence (O15530 whole entry, looked up): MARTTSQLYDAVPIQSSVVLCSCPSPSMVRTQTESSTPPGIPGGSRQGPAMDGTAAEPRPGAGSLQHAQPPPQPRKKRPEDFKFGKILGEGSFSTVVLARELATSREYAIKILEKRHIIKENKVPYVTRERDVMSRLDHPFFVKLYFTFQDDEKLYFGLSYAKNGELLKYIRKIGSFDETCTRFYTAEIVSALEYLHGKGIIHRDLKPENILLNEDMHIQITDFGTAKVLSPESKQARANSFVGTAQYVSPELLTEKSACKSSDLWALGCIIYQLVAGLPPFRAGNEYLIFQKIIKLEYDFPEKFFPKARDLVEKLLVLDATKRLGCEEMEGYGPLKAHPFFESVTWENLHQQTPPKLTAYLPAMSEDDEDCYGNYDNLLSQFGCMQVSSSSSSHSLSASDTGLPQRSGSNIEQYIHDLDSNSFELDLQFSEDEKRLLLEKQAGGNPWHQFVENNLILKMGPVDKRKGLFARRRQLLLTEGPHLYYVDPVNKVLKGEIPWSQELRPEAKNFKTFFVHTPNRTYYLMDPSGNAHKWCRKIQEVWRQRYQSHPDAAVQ
Adenosine receptor A1 (Homo sapiens), sequence (P30542 whole entry): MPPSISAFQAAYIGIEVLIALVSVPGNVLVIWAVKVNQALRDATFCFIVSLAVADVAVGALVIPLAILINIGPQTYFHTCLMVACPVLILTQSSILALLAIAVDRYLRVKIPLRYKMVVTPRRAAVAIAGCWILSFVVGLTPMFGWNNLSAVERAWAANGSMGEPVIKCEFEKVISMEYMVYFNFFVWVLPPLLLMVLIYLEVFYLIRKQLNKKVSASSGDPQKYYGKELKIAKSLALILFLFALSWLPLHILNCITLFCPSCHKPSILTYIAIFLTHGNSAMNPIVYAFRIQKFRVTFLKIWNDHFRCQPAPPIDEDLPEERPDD
Dual 3',5'-cyclic-AMP and -GMP phosphodiesterase 11A, sequence (Q9HCR9 whole entry): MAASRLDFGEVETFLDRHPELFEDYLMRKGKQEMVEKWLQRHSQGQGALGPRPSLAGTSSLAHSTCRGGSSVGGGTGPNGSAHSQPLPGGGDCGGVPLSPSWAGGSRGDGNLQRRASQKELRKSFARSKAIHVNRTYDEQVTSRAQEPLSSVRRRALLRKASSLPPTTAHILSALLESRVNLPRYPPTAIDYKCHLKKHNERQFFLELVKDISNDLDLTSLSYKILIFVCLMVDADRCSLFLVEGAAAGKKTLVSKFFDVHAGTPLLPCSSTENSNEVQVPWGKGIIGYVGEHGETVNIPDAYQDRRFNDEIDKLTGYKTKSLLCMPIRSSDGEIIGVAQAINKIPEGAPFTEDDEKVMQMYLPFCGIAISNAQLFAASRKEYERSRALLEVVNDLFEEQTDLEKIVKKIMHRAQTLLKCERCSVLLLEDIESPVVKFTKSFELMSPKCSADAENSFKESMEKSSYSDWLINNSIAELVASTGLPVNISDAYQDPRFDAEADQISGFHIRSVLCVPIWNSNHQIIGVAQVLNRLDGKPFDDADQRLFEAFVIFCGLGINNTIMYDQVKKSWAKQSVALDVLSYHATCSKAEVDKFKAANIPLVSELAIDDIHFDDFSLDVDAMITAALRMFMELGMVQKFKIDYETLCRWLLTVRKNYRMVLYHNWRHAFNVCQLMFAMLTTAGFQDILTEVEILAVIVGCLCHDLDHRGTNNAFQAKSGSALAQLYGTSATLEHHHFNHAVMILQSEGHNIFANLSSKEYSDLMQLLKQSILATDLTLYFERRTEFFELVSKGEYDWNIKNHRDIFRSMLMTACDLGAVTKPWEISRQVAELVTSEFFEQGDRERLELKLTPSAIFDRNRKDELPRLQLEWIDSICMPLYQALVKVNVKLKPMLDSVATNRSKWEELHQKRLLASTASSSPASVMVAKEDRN
3',5'-cyclic-AMP phosphodiesterase 4C, sequence (Q08493 whole entry): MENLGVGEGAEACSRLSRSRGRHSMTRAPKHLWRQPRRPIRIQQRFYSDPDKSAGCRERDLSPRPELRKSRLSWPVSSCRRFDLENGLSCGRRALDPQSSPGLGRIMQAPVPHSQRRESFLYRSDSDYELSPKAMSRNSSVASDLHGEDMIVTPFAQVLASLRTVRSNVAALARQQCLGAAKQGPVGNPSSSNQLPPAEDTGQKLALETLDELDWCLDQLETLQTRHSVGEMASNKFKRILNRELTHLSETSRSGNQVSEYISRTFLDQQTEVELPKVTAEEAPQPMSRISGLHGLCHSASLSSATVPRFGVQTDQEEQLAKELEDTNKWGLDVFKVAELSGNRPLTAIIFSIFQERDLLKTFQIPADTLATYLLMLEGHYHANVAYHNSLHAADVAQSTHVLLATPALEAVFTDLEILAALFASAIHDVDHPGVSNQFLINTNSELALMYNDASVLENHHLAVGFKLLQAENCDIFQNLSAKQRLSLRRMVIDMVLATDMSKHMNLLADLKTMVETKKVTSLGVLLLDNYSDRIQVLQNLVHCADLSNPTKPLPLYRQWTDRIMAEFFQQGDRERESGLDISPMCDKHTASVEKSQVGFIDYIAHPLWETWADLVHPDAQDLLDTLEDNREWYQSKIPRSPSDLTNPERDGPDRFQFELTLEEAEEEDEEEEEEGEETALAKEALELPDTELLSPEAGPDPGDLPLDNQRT

As for `CN1C(=O)C(C(=O)Nc2nncs2)c2cc3occc3cc21` (configuration not stated), the concentration for half-maximal inhibition (IC50) is 0.04 µM in data set [1], above 16 µM in [2], above 16 µM in data set [3] and 11.6 µM in data set [4]. Further, the Activity was 16% in [5]; 15% in [6]; 0% in [8]; 0% in data set [9]; 12% in [10]; 0% in [11]. Besides, the Activity in data set [12] turned out to be 1%; in data set [13] it was 0%; in data set [14], 5%; in data set [15] it was 13%; in data set [17] it was 12%; in data set [19], 0%. The inhibition in data set [7] amounted to 23%; in data set [16], 0%; in [18], 8%; in data set [21] it was 0%. In the data set with P-glycoprotein (human), the apparent permeability (Papp) was 4.6 ×10⁻⁶ cm/s. The time of peak concentration (Tmax) in data set [20] is 48 min.

What is called IC50 is the concentration needed to halve the response being measured. Low readings indicate inhibition by little substance, high ones a need for much substance. Broadly, the inhibition is the percentage by which the read-out fell short of the control. For orientation: Papp means a coefficient for how fast a substance crosses the barrier. What is called Tmax is the time at which the peak concentration occurs.
